According to ChEMBL document CHEMBL1125865, “Synthesis, antibacterial activities, and pharmacological properties of enantiomers of temafloxacin hydrochloride” (J Med Chem, 1991):
In brackets after ≈: the same amount, converted by molar mass.

Tests used:
Rattus norvegicus [1] = experiment: Effect on the spontaneous locomotor activity of rats at 0-15 min upon ip administration of the compounds at a dose of 15 mg/kg; assay type: functional; conditions: route intraperitoneal
How it was run: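 Rats were dosed ip; methylcellulose served as vehicle, and treatments were assigned randomly. Thirty minutes after dosing, each rat was placed in its own circular activity chamber. Activity was counted as photocell beam interruptions and recorded at 15 and 60 min after the test started. Values are mean counts ± SEM.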

Rattus norvegicus [2] = experiment: Effect on the spontaneous locomotor activity of rats at 0-15 min upon ip administration of the compounds at a dose of 1 mg/kg; assay type: functional; conditions: route intraperitoneal
How it was run: (§1)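 Rats were given test agent or methylcellulose vehicle (ip or po, per line), with treatments in random order. 30 min after dosing, each rat went into an individual circular activity chamber. Locomotion was counted as photocell-beam interruptions, recorded at 15 and 60 min from test start and reported as mean counts ± SEM.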

Rattus norvegicus [3] = experiment: Effect on the spontaneous locomotor activity of rats at 0-15 min upon po administration of the compounds at a dose of 30 mg/kg; assay type: functional; how it was run: as §1
Staphylococcus aureus [4] = experiment: Median dose against Staphylococcus aureus NCTC 10649 in mouse after subcutaneous administration at a dose of 100xLD50 in TEST 1.; assay type: functional; conditions: sc
How it was run: (§2)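 CF-1 female mice (~20 g) were infected ip with 0.5 mL of an 18-h BHI broth culture diluted in 5% (w/v) hog gastric mucin to the stated multiple of LD50. The HCl salt was dissolved in distilled water and given sc or po, with the total dose split equally at 1 and 5 h post-infection. Groups of 10 mice received at least three dose levels; ten infected mice were left untreated. Deaths were recorded daily for 6 days. ED50 came from day-6 cumulative mortality using the trimmed logit method.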

Pseudomonas aeruginosa [5] = experiment: The in vitro antibacterial activity as minimum inhibitory concentration against Pseudomonas aeruginosa K799/61; assay type: functional
How it was run: (§3)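 Agar dilution in BHI agar. Organisms were grown overnight in BHI broth at 36 °C. Two-fold dilutions gave test concentrations from 200 to 0.005 μg/mL. Plates were inoculated with ~10^4 organisms and incubated 18 h at 36 °C. MIC was the lowest concentration with no visible growth.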

[6] = tested on: Staphylococcus epidermidis; experiment: The in vitro antibacterial activity as minimum inhibitory concentration against Staphylococcus epidermidis 3519; assay type: functional
How it was run: (§4)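 Agar dilution: organisms grown overnight in BHI broth at 36 °C. Two-fold dilutions of a 2000 μg/mL stock were made in BHI agar, giving 200 to 0.005 μg/mL final. Plates were inoculated with about 10^4 organisms and incubated 18 h at 36 °C. MIC is the lowest concentration with no visible growth.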

Staphylococcus aureus [7] = experiment: Median dose against Staphylococcus aureus NCTC 10649 in mouse after peroral administration at a dose of 100xLD50 in TEST 2.; assay type: functional; conditions: po; how it was run: as §2
Micrococcus luteus [8] = experiment: The in vitro antibacterial activity as minimum inhibitory concentration against Micrococcus luteus ATCC 4698; assay type: functional; how it was run: as §3
Acinetobacter = experiment: The in vitro antibacterial activity as minimum inhibitory concentration against Acinetobacter sp. CMX 669; assay type: functional; how it was run: as §3
Pseudomonas aeruginosa [9] = experiment: The in vitro antibacterial activity as minimum inhibitory concentration against Pseudomonas aeruginosa A5007; assay type: functional; how it was run: as §3
[10] = Compound was tested for its water solubility in water.; assay type: ADME; conditions: read-out: S
How it was run: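 Solubility measured by adding excess drug to a fixed volume of distilled water at ambient temperature.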

Klebsiella pneumoniae = experiment: The in vitro antibacterial activity as minimum inhibitory concentration against Klebsiella pneumoniae ATCC 8045; assay type: functional; how it was run: as §3
Escherichia coli [11] = experiment: The in vitro antibacterial activity as minimum inhibitory concentration against Escherichia coli SS; assay type: functional; how it was run: as §3
Enterococcus faecium = experiment: The in vitro antibacterial activity as minimum inhibitory concentration against Enterococcus faecium ATCC 8043; assay type: functional; how it was run: as §3
Staphylococcus aureus [12] = experiment: The in vitro antibacterial activity as minimum inhibitory concentration against Staphylococcus aureus ATCC 6538P; assay type: functional; how it was run: as §4
Escherichia coli [13] = experiment: The in vitro antibacterial activity as minimum inhibitory concentration against Escherichia coli Juhl; assay type: functional; how it was run: as §3
Pseudomonas aeruginosa [14] = experiment: Median dose against Pseudomonas aeruginosa A5007 in mouse after subcutaneous administration at a dose of 100xLD50 in TEST 2.; assay type: functional; conditions: sc; how it was run: as §2
Streptococcus pyogenes [15] = experiment: The in vitro antibacterial activity as minimum inhibitory concentration against Streptococcus pyogenes 930 Const; assay type: functional; how it was run: as §4
Escherichia coli [16] = experiment: Median dose against Escherichia coli Juhl in mouse after subcutaneous administration at a dose of 100xLD50 in TEST 2.; assay type: functional; conditions: sc; how it was run: as §2
Streptococcus pneumoniae [17] = experiment: Median dose against Streptococcus pneumoniae 6303 in mouse after subcutaneous administration at a dose of 100xLD50 in TEST 1.; assay type: functional; conditions: sc; how it was run: as §2
Escherichia coli [18] = experiment: The in vitro antibacterial activity as minimum inhibitory concentration against Escherichia coli KNK437; assay type: functional; how it was run: as §3
Pseudomonas aeruginosa [19] = experiment: Median dose against Pseudomonas aeruginosa A5007 in mouse after peroral administration at a dose of 100xLD50 in TEST 1.; assay type: functional; conditions: po; how it was run: as §2
Micrococcus luteus [20] = experiment: The in vitro antibacterial activity as minimum inhibitory concentration against Micrococcus luteus ATCC 9341; assay type: functional; how it was run: as §3
Streptococcus pneumoniae [21] = experiment: Median dose against Streptococcus pneumoniae 6303 in mouse after peroral administration at a dose of 100xLD50 in TEST 1.; assay type: functional; conditions: po; how it was run: as §2
Pseudomonas aeruginosa [22] = experiment: Median dose against Pseudomonas aeruginosa A5007 in mouse after subcutaneous administration at a dose of 100xLD50 in TEST 1.; assay type: functional; conditions: sc; how it was run: as §2
Streptococcus agalactiae = experiment: The in vitro antibacterial activity as minimum inhibitory concentration against Streptococcus agalactiae CMX 508; assay type: functional; how it was run: as §4
Staphylococcus aureus [23] = experiment: The in vitro antibacterial activity as minimum inhibitory concentration against Staphylococcus aureus A5177; assay type: functional; how it was run: as §4
Klebsiella aerogenes = experiment: The in vitro antibacterial activity as minimum inhibitory concentration against Enterobacter aerogenes ATCC 13048; assay type: functional; how it was run: as §3
Staphylococcus aureus [24] = experiment: Median dose against Staphylococcus aureus NCTC 10649 in mouse after peroral administration at a dose of 100xLD50 in TEST 1.; assay type: functional; conditions: po; how it was run: as §2
[25] = Partition coefficient in octanol/water at pH 7.5 buffer.; assay type: physicochemical
[26] = Compound was tested for its water solubility at pH 7.5; assay type: physicochemical; conditions: aqueous, pH 7.5, pH 7.5
How it was run: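 Solubility measured by adding excess drug to a fixed volume of 0.05 M pH 7.5 potassium phosphate buffer at ambient temperature.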

Streptococcus pyogenes [27] = experiment: The in vitro antibacterial activity as minimum inhibitory concentration against Streptococcus pyogenes 2548 INDUC; assay type: functional; how it was run: as §4
Escherichia coli [28] = experiment: The in vitro antibacterial activity as minimum inhibitory concentration against Escherichia coli H-560; assay type: functional; how it was run: as §3
Staphylococcus aureus [29] = experiment: The in vitro antibacterial activity as minimum inhibitory concentration against Staphylococcus aureus 45; assay type: functional; how it was run: as §3
Streptococcus pyogenes [30] = experiment: The in vitro antibacterial activity as minimum inhibitory concentration against Streptococcus pyogenes EES61; assay type: functional; how it was run: as §4
Pseudomonas aeruginosa [31] = experiment: The in vitro antibacterial activity as minimum inhibitory concentration against Pseudomonas aeruginosa K799/WT; assay type: functional; how it was run: as §3
Escherichia coli [32] = experiment: Median dose against Escherichia coli Juhl in mouse after peroral administration at a dose of 100xLD50 in TEST 2.; assay type: functional; conditions: po; how it was run: as §2
Providencia stuartii = experiment: The in vitro antibacterial activity as minimum inhibitory concentration against Providencia stuartii CMX 640; assay type: functional; how it was run: as §3
Burkholderia cepacia = experiment: The in vitro antibacterial activity as minimum inhibitory concentration against Pseudomonas cepacia 2961; assay type: functional; how it was run: as §3
Staphylococcus aureus [33] = experiment: The in vitro antibacterial activity as minimum inhibitory concentration against Staphylococcus aureus 45 RAR2; assay type: functional; how it was run: as §3
Staphylococcus aureus [34] = experiment: Median dose against Staphylococcus aureus NCTC 10649 in mouse after subcutaneous administration at a dose of 100xLD50 in TEST 2.; assay type: functional; conditions: sc; how it was run: as §2
Streptococcus equinus = experiment: The in vitro antibacterial activity as minimum inhibitory concentration against Streptococcus bovis A5169; assay type: functional; how it was run: as §4
Pseudomonas aeruginosa [35] = experiment: The in vitro antibacterial activity as minimum inhibitory concentration against Pseudomonas aeruginosa BMH10; assay type: functional; how it was run: as §3
Escherichia coli [36] = experiment: Median dose against Escherichia coli Juhl cumulative mortalities in mouse after peroral administration at a dose of 100xLD50 in TEST 1.; assay type: functional; conditions: po
How it was run: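 Female CF-1 mice (~20 g) were challenged ip with 0.5 mL of 18-h BHI culture diluted in 5% hog gastric mucin to 100× LD50 (LD50 by Reed–Muench). Oral doses in distilled water were split equally at 1 and 5 h post-infection, with ≥3 dose levels and 10 mice each, plus untreated controls. ED50 was derived from day-6 cumulative mortality by trimmed logit.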

Escherichia coli [37] = experiment: Median dose against Escherichia coli Juhl in mouse after subcutaneous administration at a dose of 100xLD50 in TEST 1.; assay type: functional; conditions: sc; how it was run: as §2
Escherichia coli [38] = experiment: The in vitro antibacterial activity as minimum inhibitory concentration against Escherichia coli DC-2; assay type: functional; how it was run: as §3
Staphylococcus aureus [39] = experiment: The in vitro antibacterial activity as minimum inhibitory concentration against Staphylococcus aureus CMX 553; assay type: functional; how it was run: as §4
Pseudomonas aeruginosa [40] = experiment: Median dose against Pseudomonas aeruginosa A5007 in mouse after peroral administration at a dose of 100xLD50 in TEST 2.; assay type: functional; conditions: po; how it was run: as §2

Structure (SMILES): CN(C)CCCN1c2ccccc2Sc2ccc(Cl)cc21 [CHLORPROMAZINE]
- Mean activity counts (Rattus norvegicus [1]): 31

Structure (SMILES): CN[C@@H](C)Cc1ccccc1 [METHAMPHETAMINE]
- Mean activity counts (Rattus norvegicus [2]): 1462

Structure (SMILES): CCn1cc(C(=O)O)c(=O)c2cc3c(cc21)OCO3 [OXOLINIC ACID]
- Mean activity counts (Rattus norvegicus [3]): 972

Structure (SMILES): CC1CN(c2cc3c(cc2F)c(=O)c(C(=O)O)cn3-c2ccc(F)cc2F)CCN1 (stereo not drawn) [TEMAFLOXACIN]
- ED50 (Staphylococcus aureus [4]): 1.5 mg/kg
- MIC (Pseudomonas aeruginosa [5]): 0.05 µg/mL (≈ 0.12 µM)
- MIC [6]: 0.2 µg/mL (≈ 0.479 µM)
- ED50 (Staphylococcus aureus [7]): 3.2 mg/kg
- MIC (Micrococcus luteus [8]): 1.56 µg/mL (≈ 3.74 µM)
- MIC (Acinetobacter): 0.1 µg/mL (≈ 0.24 µM)
- MIC (Pseudomonas aeruginosa [9]): 0.39 µg/mL (≈ 0.934 µM)
- solubility [10]: 6500 µg/mL (≈ 15600 µM)
- MIC (Klebsiella pneumoniae): 0.05 µg/mL (≈ 0.12 µM)
- MIC (Escherichia coli [11]): 0.005 µg/mL (≈ 0.012 µM)
- MIC (Enterococcus faecium): 0.78 µg/mL (≈ 1.87 µM)
- MIC (Staphylococcus aureus [12]): 0.1 µg/mL (≈ 0.24 µM)
- MIC (Escherichia coli [13]): 0.05 µg/mL (≈ 0.12 µM)
- ED50 (Pseudomonas aeruginosa [14]): 12.5 mg/kg
- MIC (Streptococcus pyogenes [15]): 0.78 µg/mL (≈ 1.87 µM)
- ED50 (Escherichia coli [16]): 0.6 mg/kg
- ED50 (Streptococcus pneumoniae [17]): 6.2 mg/kg
- MIC (Escherichia coli [18]): 0.39 µg/mL (≈ 0.934 µM)
- ED50 (Pseudomonas aeruginosa [19]): 26.6 mg/kg
- MIC (Micrococcus luteus [20]): 3.1 µg/mL (≈ 7.43 µM)
- ED50 (Streptococcus pneumoniae [21]): 10.2 mg/kg
- ED50 (Pseudomonas aeruginosa [22]): 10.3 mg/kg
- MIC (Streptococcus agalactiae): 0.78 µg/mL (≈ 1.87 µM)
- MIC (Staphylococcus aureus [23]): 0.2 µg/mL (≈ 0.479 µM)
- MIC (Klebsiella aerogenes): 0.1 µg/mL (≈ 0.24 µM)
- ED50 (Staphylococcus aureus [24]): 6 mg/kg
- logD [25]: -0.29
- solubility [26]: 670 µg/mL (≈ 1610 µM)
- MIC (Streptococcus pyogenes [27]): 0.39 µg/mL (≈ 0.934 µM)
- MIC (Escherichia coli [28]): 0.05 µg/mL (≈ 0.12 µM)
- MIC (Staphylococcus aureus [29]): 0.2 µg/mL (≈ 0.479 µM)
- MIC (Streptococcus pyogenes [30]): 0.39 µg/mL (≈ 0.934 µM)
- MIC (Pseudomonas aeruginosa [31]): 0.39 µg/mL (≈ 0.934 µM)
- ED50 (Escherichia coli [32]): 5 mg/kg
- MIC (Providencia stuartii): 3.1 µg/mL (≈ 7.43 µM)
- MIC (Burkholderia cepacia): 12.5 µg/mL (≈ 29.9 µM)
- MIC (Staphylococcus aureus [33]): 0.39 µg/mL (≈ 0.934 µM)
- ED50 (Staphylococcus aureus [34]): 1.3 mg/kg
- MIC (Streptococcus equinus): 1.56 µg/mL (≈ 3.74 µM)
- MIC (Pseudomonas aeruginosa [35]): 0.39 µg/mL (≈ 0.934 µM)
- ED50 (Escherichia coli [36]): 3.7 mg/kg
- ED50 (Escherichia coli [37]): 0.5 mg/kg
- MIC (Escherichia coli [38]): 0.39 µg/mL (≈ 0.934 µM)
- MIC (Staphylococcus aureus [39]): 0.2 µg/mL (≈ 0.479 µM)
- ED50 (Pseudomonas aeruginosa [40]): 26.6 mg/kg
